# The source made the active and inactive calls. No cut-off for these calls is given here.
# Legend:
# MDA-MB-361 [1] = assay: Selectivity ratio of IC50 for human MT10 cells to IC50 for human MDA-MB-361 cells
# Procedure, shortened: (§1)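 Ratio of the IC50 in normal M10 cells to the IC50 in each cancer line. […] The paper reports the fold difference as the normal-cell to tumour-cell IC50 ratio.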
# MDA-MB-231 [2] = assay: Cell cycle arrest in human MDA-MB-231 cells at accumulation at G1 phase at 0.8 uM after 24 hrs by propidium iodide staining-based flow cytometric analysis (reference value: 48%); format: functional
# MDA-MB-231 [3] = assay: Cell cycle arrest in human MDA-MB-231 cells at accumulation at G1 phase at 0.8 uM after 48 hrs by propidium iodide staining-based flow cytometric analysis (reference value: 45%); format: functional
# MDA-MB-231 [4] = assay: Decrease in cyclin B1 expression in human MDA-MB-231 cells at 0.8 uM after 48 hrs by Western blot analysis; format: functional, cell-based
# Procedure, shortened: (§2)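 MDA-MB-231 cells treated with 0.2, 0.4 or 0.8 μM for 24 and 48 h. Attached and floating cells were lysed in RIPA-type buffer with protease inhibitors, and protein was quantified by BCA. Equal protein was run on 10%/15% SDS-PAGE and transferred to nitrocellulose. Blots were probed 1 h at room temperature for phospho-cdc2, cyclin B1, caspase-3, bak/bcl-2 or actin loading control, with HRP secondary and ECL detection.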
# MCF7 [5] = assay: Selectivity ratio of IC50 for human Detroit 551 cells to IC50 for human MCF7 cells
# MDA-MB-231 [6] = assay: Increase in cdc2 phosphorylation at Tyr15 expression in human MDA-MB-231 cells after 48 hrs by Western blot analysis; format: functional, cell-based; procedure, shortened: as §2
# MDA-MB-231 [7] = assay: Cell cycle arrest in human MDA-MB-231 cells at accumulation at subG1 phase at 0.8 uM after 48 hrs by propidium iodide staining-based flow cytometric analysis (reference value: 3%); format: functional
# MDA-MB-231 [8] = assay: Antiproliferative activity against human MDA-MB-231 cells assessed as decrease in cell count after 72 hrs by trypan blue dye exclusion assay; format: functional, cell-based
# Procedure, shortened: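 MDA-MB-231 cells seeded at 2 × 10^5 per well in 6-well plates, treated 24 h later in triplicate with compound (0.1–0.8 μM) or DMSO vehicle in 10% FBS DMEM/F12. Cells harvested by trypsinization at 24, 48 and 72 h, stained with 0.4% trypan blue and counted on a hemocytometer; three independent experiments.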
# MDA-MB-231 [9] = assay: Selectivity ratio of IC50 for human Detroit 551 cells to IC50 for human MDA-MB-231 cells
# MDA-MB-231 [10] = assay: Induction of apoptosis in human MDA-MB-231 cells assessed as bak protein level after 24 hrs by Western blot analysis; format: functional, cell-based; procedure, shortened: as §2
# MCF7 [11] = assay: Ratio of IC50 for 3,3'-diindolylmethane to compound for human MCF7 cells after 48 hrs by MTT assay; format: functional
# SW480 [12] = assay: Growth inhibition of human SW480 cells after 48 hrs by MTT assay; format: functional, cell-based; conditions: SW480, 48 h
# MDA-MB-231 [13] = assay: Increase in cyclin B1 expression in human MDA-MB-231 cells after 24 hrs by Western blot analysis; format: functional, cell-based; procedure, shortened: as §2
# MDA-MB-231 [14] = assay: Induction of apoptosis in human MDA-MB-231 cells assessed as increase in early apoptotic cells at 0.4 uM by annexinV propidium iodide staining-based flow cytometric analysis; format: functional, cell-based; conditions: TDE = time-dependent effect
# Procedure, shortened: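 MDA-MB-231 cells treated with 0.4 μM, washed twice in PBS and stained with annexin V-FITC/propidium iodide. Populations scored as viable (both negative), early apoptotic (annexin V positive, PI negative) or late apoptotic/dead (both positive).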
# A549 [15] = assay: Selectivity ratio of IC50 for human MT10 cells to IC50 for human A549 cells; procedure, shortened: as §1
# MDA-MB-231 [16] = assay: Induction of apoptosis in human MDA-MB-231 cells assessed as PARP cleavage after 24 to 48 hrs by Western blot analysis; format: functional, cell-based
# [17] = Growth inhibition of human M10 cells after 48 hrs by MTT assay; format: cell-based; conditions: M10, 48 h
# SW48 [18] = assay: Growth inhibition of human SW48 cells after 48 hrs by MTT assay; format: functional, cell-based; conditions: SW48, 48 h
# A549 [19] = assay: Growth inhibition of human A549 cells after 48 hrs by MTT assay; format: functional, cell-based; conditions: A549, 48 h
# MDA-MB-231 [20] = assay: Induction of apoptosis in human MDA-MB-231 cells assessed as bak protein level after 48 hrs by Western blot analysis; format: functional, cell-based; procedure, shortened: as §2
# Detroit 551 = assay: Growth inhibition of human Detroit 551 cells after 48 hrs by MTT assay; format: cell-based; conditions: Detroit 551, 48 h
# SW480 [21] = assay: Selectivity ratio of IC50 for human Detroit 551 cells to IC50 for human SW480 cells
# SW48 [22] = assay: Selectivity ratio of IC50 for human Detroit 551 cells to IC50 for human SW48 cells
# MCF7 [23] = assay: Growth inhibition of human MCF7 cells after 48 hrs by MTT assay; format: functional, cell-based; conditions: MCF7, 48 h
# MDA-MB-231 [24] = assay: Increase in cdc2 phosphorylation at Tyr15 expression in human MDA-MB-231 cells after 24 hrs by Western blot analysis; format: functional, cell-based; procedure, shortened: as §2
# MDA-MB-231 [25] = assay: Cell cycle arrest in human MDA-MB-231 cells at accumulation at S phase at 0.8 uM after 24 hrs by propidium iodide staining-based flow cytometric analysis (reference value: 20%); format: functional
# [26] = Selectivity ratio of IC50 for human MT10 cells to IC50 for human SW620 cells; format: ADME, cell-based, SW-620; conditions: MT10 cells and SW620 cells; procedure, shortened: as §1
# SW480 [27] = assay: Selectivity ratio of IC50 for human MT10 cells to IC50 for human SW480 cells; procedure, shortened: as §1
# MDA-MB-231 [28] = assay: Growth inhibition of human MDA-MB-231 cells after 48 hrs by MTT assay; format: functional, cell-based
# MDA-MB-231 [29] = assay: Ratio of IC50 for cyclic tetramer to compound for human MDA-MB-231 cells after 48 hrs by MTT assay; format: functional
# MDA-MB-231 [30] = assay: Selectivity ratio of IC50 for human MT10 cells to IC50 for human MDA-MB-231 cells; procedure, shortened: as §1
# MDA-MB-231 [31] = assay: Induction of apoptosis in human MDA-MB-231 cells assessed as DNA ladder formation at 0.4 to 1.6 uM after 48 hrs by agarose gel electrophoretic analysis; format: functional, cell-based
# Procedure, shortened: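 MDA-MB-231 cells seeded at 1 × 10^6 per dish, treated 24 h later with 0, 0.4, 0.8, 1.2 or 1.6 μM or DMSO for 48 h at 37 °C, 5% CO2. Cells lysed in TE buffer with 0.25% NP40 (pH 7.5). Lysate digested with RNase A then proteinase K, each 1 h at 37 °C. DNA resolved on 1.8% agarose gel.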
# MDA-MB-361 [32] = assay: Growth inhibition of human MDA-MB-361 cells after 48 hrs by MTT assay; format: functional, cell-based; conditions: MDA-MB-361, 48 h
# MDA-MB-231 [33] = assay: Increase in cyclin B1 expression in human MDA-MB-231 cells after 48 hrs by Western blot analysis; format: functional, cell-based; procedure, shortened: as §2
# MCF7 [34] = assay: Selectivity ratio of IC50 for human MT10 cells to IC50 for human MCF7 cells; procedure, shortened: as §1
# MDA-MB-231 [35] = assay: Induction of apoptosis in human MDA-MB-231 cells assessed as caspase 3 cleavage after 24 to 48 hrs by Western blot analysis; format: functional, cell-based; procedure, shortened: as §2
# SW48 [36] = assay: Selectivity ratio of IC50 for human MT10 cells to IC50 for human SW48 cells; procedure, shortened: as §1
# MDA-MB-231 [37] = assay: Induction of apoptosis in human MDA-MB-231 cells assessed as bcl-2 protein level after 24 to 48 hrs by Western blot analysis; format: functional, cell-based; procedure, shortened: as §2
compound,measurement,setting,value
Oc1ccc2[nH]cc(C(c3ccc(C(c4c[nH]c5ccc(O)cc45)c4c[nH]c5ccc(O)cc45)cc3)c3c[nH]c4ccc(O)cc34)c2c1,Ratio IC50,MDA-MB-361 [1],2.8
same,Activity,MDA-MB-231 [2],31%
same,Activity,MDA-MB-231 [3],25%
same,Activity,MDA-MB-231 [4],Active
same,Ratio IC50,MCF7 [5],> 22.7
same,Activity,MDA-MB-231 [6],Dose-dependent effect
same,Activity,MDA-MB-231 [7],21%
same,Activity,MDA-MB-231 [8],Dose-dependent effect
same,Ratio IC50,MDA-MB-231 [9],> 44
same,Activity,MDA-MB-231 [10],Active
same,Ratio IC50,MCF7 [11],57
same,IC50,SW480 [12],370 nM
same,Activity,MDA-MB-231 [13],Dose-dependent effect
same,Activity,MDA-MB-231 [14],tde
same,Ratio IC50,A549 [15],2
same,Activity,MDA-MB-231 [16],Dose-dependent effect
same,IC50,[17],5.81 µM
same,IC50,SW48 [18],880 nM
same,IC50,A549 [19],2890 nM
same,Activity,MDA-MB-231 [20],Active
same,IC50,Detroit 551,> 20 µM
same,Ratio IC50,SW480 [21],> 54
same,Ratio IC50,SW48 [22],> 22.7
same,IC50,MCF7 [23],880 nM
same,Activity,MDA-MB-231 [24],Dose-dependent effect
same,Activity,MDA-MB-231 [25],23%
same,selectivity ratio,[26],5.9
same,Ratio IC50,SW480 [27],15.7
same,inhibition,MDA-MB-231 [28],Dose-dependent effect
same,IC50,"MDA-MB-231 [28]; MDA-MB-231, 48 h",450 nM
same,Ratio IC50,MDA-MB-231 [29],2
same,Ratio IC50,MDA-MB-231 [30],12.9
same,Activity,MDA-MB-231 [31],Active
same,IC50,MDA-MB-361 [32],2070 nM
same,Activity,MDA-MB-231 [33],Dose-dependent effect
same,Ratio IC50,MCF7 [34],6.6
same,Activity,MDA-MB-231 [35],Dose-dependent effect
same,Ratio IC50,SW48 [36],6.6
same,Activity,MDA-MB-231 [37],Dose-dependent effect

# — ChEMBL document CHEMBL2021927, “Synthesis and evaluation of the cytotoxicities of tetraindoles: observation that the 5-hydroxy tetraindole (SK228) induces G₂ arrest and apoptosis in human breast cancer cells” (J Med Chem, 2012)
